Data set [1] is described as follows: In vitro skin penetration across excised rat skin. It is filed as in vitro ADME, SD rats. To be noted: for skin permeability compared to the other CPPs: FAM-CPP conjugates, excised rat back skin, P < 0.01. A digest of the protocol:
(§1)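 Valia-Chien diffusion cells at 37 ± 0.5 °C, stirred at 250 rpm, with excised rat back skin or Berkshire pig skin. Donor held 50 μmol/L N-terminally FAM-labelled peptide or free FAM in 0.9% NaCl with 0.5% (v/v) DMSO. Receiver sampled at 0–5 h and replaced with fresh saline; fluorescence read at 492 nm. Cumulative amount and Papp derived; at least 4 replicates.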

A short description of data set [2]: In vitro skin penetration across excised pig skin. Format: in vitro ADME, Berkshire pig. The note with it: FAM-peptide conjugate vs free FAM, donor 50 μmol/L. The essentials: as §1
The next data set deals with B16F10 cells. The experiment in a line: Calcein-AM/PI double staining of B16F10 cells. Format: cell-based. To be noted: 15 μmol/L, 48 h, vs control group. The essentials:
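B16F10 cells exposed 48 h to 15 μmol/L agents, then stained with a Calcein-AM/PI double staining kit (calcein marks live cells green, PI marks dead cells red). Imaged by inverted fluorescence microscopy.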

For data set [3], the system named is human keratinocyte cells (HeKa cells). The experiment in a line: HeKa cell viability. Format: cell-based. The note with it: 50 μmol/L FAM-CPP conjugate, exposure 72 h, CCK-8, n = 3. A digest of the protocol:
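HeKa cells exposed to 50 μmol/L FAM or FAM–peptide conjugate for 48 and 72 h. Viability read with CCK-8; n = 3.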

The source of these data is publication PMC12892081 (Acta Pharmaceutica Sinica. B, 2025).

Where a SMILES comes first, the peptide text is derived from it. Bridges are numbered along the chain shown (N, C = ends). The star is where a group is joined. 5FAM = O=C1OC2(c3ccc(O)cc3Oc3cc(O)ccc32)c2ccc(C(=O)*)cc21

On to `CC[C@H](C)[C@H](NC(=O)[C@H](CCC(N)=O)NC(=O)[C@H](CCCNC(=N)N)NC(=O)c1ccc2c(c1)C(=O)OC21c2ccc(O)cc2Oc2cc(O)ccc21)C(=O)N[C@@H](CCCCN)C(=O)N[C@@H](Cc1c[nH]c2ccccc12)C(=O)N[C@@H](Cc1c[nH]c2ccccc12)C(=O)N[C@@H](Cc1ccccc1)C(=O)N[C@@H](Cc1c[nH]c2ccccc12)C(=O)N[C@@H](Cc1c[nH]c2ccccc12)C(=O)N[C@@H](CCCNC(=N)N)C(=O)N[C@@H](CCCNC(=N)N)C(=O)N[C@@H](CCSC)C(=O)N[C@@H](CCCCN)C(=O)N[C@@H](Cc1c[nH]c2ccccc12)C(=O)N[C@@H](CCCCN)C(=O)N[C@@H](CCCCN)C(=O)O` [FAM-589WP] (5FAM-RQIKWWFWWRRMKWKK-OH), for which the “increase in Papp compared to free FAM, rat skin” value in data set [1] (FAM-peptide conjugate vs free FAM, excised rat skin, donor 50 μmol/L) was found to be 72 fold. For the same molecule, the “increase in Papp compared to free FAM, pig skin” value in data set [2] was 60 fold.

Turning to `O=c1[nH]c(=O)n([C@H]2C[C@H](O)[C@@H](CO)O2)cc1F` [FUdR, 5-fluoro-2ʹ-deoxyuridine], in the data set on B16F10 cells, the “live cell density / dead cells by Calcein-PI staining” value is recorded as “notable decrease in live cell density”.

In the case of `CC[C@H](C)[C@H](NC(=O)[C@H](CCCCN)NC(=O)[C@@H](NC(=O)[C@H](CCC(N)=O)NC(=O)[C@H](CCCNC(=N)N)NC(=O)c1ccc2c(c1)C(=O)OC21c2ccc(O)cc2Oc2cc(O)ccc21)[C@@H](C)CC)C(=O)N[C@@H](Cc1c[nH]c2ccccc12)C(=O)N[C@@H](Cc1ccccc1)C(=O)N[C@@H](CCC(N)=O)C(=O)N[C@@H](CC(N)=O)C(=O)N[C@@H](CCCNC(=N)N)C(=O)N[C@@H](CCCNC(=N)N)C(=O)N[C@@H](CCSC)C(=O)N[C@@H](CCCCN)C(=O)N[C@@H](Cc1c[nH]c2ccccc12)C(=O)N[C@@H](CCCCN)C(=O)N[C@@H](CCCCN)C(=O)O` [Penetratin], the “skin permeability compared to the other CPPs” value in data set [1] (donor 50 μmol/L) is reported as “significantly higher than the other CPPs”. The “cytotoxicity to HeKa cells” value in data set [3] is “did not display cytotoxicity”.

With `C[C@H](NC(=O)c1ccc2c(c1)C(=O)OC21c2ccc(O)cc2Oc2cc(O)ccc21)C(=O)N[C@H]1CSSC[C@@H](C(=O)NCC(=O)O)NC(=O)[C@H](CCC(N)=O)NC(=O)[C@H](Cc2c[nH]cn2)NC(=O)[C@H](CCC(N)=O)NC(=O)[C@H]([C@@H](C)O)NC(=O)[C@H](CO)NC(=O)CNC(=O)[C@H]([C@@H](C)O)NC1=O` [SPACE] (5FAM-ACTGSTQHQCG-OH; disulfide 2-10), in data set [1] (FAM conjugates, excised rat skin), the “permeability relative to the optimized peptide 589WP” value was “about one-third the permeability of the optimized peptide 589WP”. In addition, the “permeability relative to wild-type penetratin” value in data set [1] (FAM conjugates, excised rat skin (Fig. 1)) is on record as “about half the permeability of wild-type penetratin”.

With `CC[C@H](C)[C@H](NC(=O)[C@H](CCCCN)NC(=O)[C@H](CCCCN)NC(=O)[C@H](C)NC(=O)[C@H](CC(C)C)NC(=O)[C@H](C)NC(=O)[C@H](C)NC(=O)[C@H](CC(C)C)NC(=O)[C@H](C)NC(=O)[C@H](CCCCN)NC(=O)[C@H](CC(C)C)NC(=O)[C@H](CC(N)=O)NC(=O)[C@@H](NC(=O)[C@H](CCCCN)NC(=O)CNC(=O)[C@H](CC(C)C)NC(=O)[C@H](CC(C)C)NC(=O)[C@H](Cc1ccc(O)cc1)NC(=O)CNC(=O)[C@H](C)NC(=O)[C@H](CO)NC(=O)[C@H](CC(N)=O)NC(=O)[C@H](CC(C)C)NC(=O)[C@@H](NC(=O)[C@H](Cc1c[nH]c2ccccc12)NC(=O)CNC(=O)c1ccc2c(c1)C(=O)OC21c2ccc(O)cc2Oc2cc(O)ccc21)[C@@H](C)O)[C@@H](C)CC)C(=O)N[C@@H](CC(C)C)C(=O)O` [Transportan], in data set [1] (donor 50 μmol/L), the “skin permeability compared to the other CPPs” value is recorded as “significantly higher than the other CPPs”.
